From ChEMBL document CHEMBL3525963, “Tissue distribution and elimination of [14C]apixaban in rats” (Drug Metab Dispos, 2011)

How the values were obtained:
Conditions in all cases: in vivo
[1] = test system: Rattus norvegicus; experiment: Biodistribution in female Sprague-Dawley rat kidney cortex at 5 mg/kg, po administered as single dose measured after 4 hrs; format: ADME, organism-based; design: dose 5 mg/kg, dosed compound name [14C]-apixaban, route oral
Summary of the method: (§1)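 [14C]apixaban (20 μCi/mL in dosing solution) in 0.5% Tween 80 in Labrafil given by oral gavage to fasted female rats, 206-213 g, at 100 μCi/kg. One rat per time point was euthanized and snap-frozen. Sagittal 40 µm whole-body sections were read by QWBA phosphor imaging against [14C]glucose standards. Results are in µg eq apixaban/g, with LLOQ 0.037 μg eq/g.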

[2] = test system: Thymus; experiment: Biodistribution in female Sprague-Dawley rat thymus at 5 mg/kg, po administered as single dose measured after 24 hrs; format: ADME, organism-based; design: dose 5 mg/kg, dosed compound name [14C]-apixaban, route oral
Summary of the method: (§2)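 Quantitative whole-body autoradiography was run after a single 5 mg/kg (100 μCi/kg) oral gavage to fasted female or pregnant SD rats, one rat per time point. Carcasses were frozen in hexane/dry ice, and 40 µm sagittal sections were dried at −20°C for at least 48 h. Sections were exposed to a phosphor plate alongside [14C]glucose standards (0.001–6.5 µCi/g). Results are µg eq/g, with LLOQ 0.037 µg eq/g.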

[3] = test system: Spleen; experiment: Biodistribution in female Sprague-Dawley rat spleen at 5 mg/kg, po administered as single dose measured after 24 hrs; format: ADME, organism-based; design: dose 5 mg/kg, dosed compound name [14C]-apixaban, route oral; summary of the method: as §2
[4] = test system: Lung; experiment: Biodistribution in female Sprague-Dawley rat lung at 5 mg/kg, po administered as single dose measured after 8 hrs; format: ADME, organism-based; design: dose 5 mg/kg, dosed compound name [14C]-apixaban, route oral
Summary of the method: (§3)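 [¹⁴C]Apixaban given by oral gavage at 5 mg/kg (100 μCi/kg) in 0.5% Tween 80 in Labrafil (1.0 mg/mL dosing solution) to rats fasted overnight through 4 h post-dose. One rat per time point; carcass frozen in hexane/dry ice. Quantitative whole-body autoradiography used 40 µm sagittal sections and a phosphor imaging plate calibrated with [¹⁴C]glucose standards (0.001–6.5 μCi/g). Read-out in µg eq apixaban/g; LLOQ 0.037 μg eq/g.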

[5] = test system: Liver; experiment: Biodistribution in female Sprague-Dawley rat liver at 5 mg/kg, po administered as single dose measured after 72 hrs; format: ADME, organism-based; design: dose 5 mg/kg, dosed compound name [14C]-apixaban, route oral; summary of the method: as §2
[6] = test system: Rattus norvegicus; experiment: Biodistribution in fetal blood of pregnant Sprague-Dawley rat at 5 mg/kg, po administered as single dose measured after 24 hrs; format: ADME, organism-based; design: dose 5 mg/kg, dosed compound name [14C]-apixaban, route oral; summary of the method: as §2
[7] = test system: Adrenal gland; experiment: Biodistribution in male Sprague-Dawley rat adrenal gland at 5 mg/kg, po administered as single dose measured after 8 hrs; format: ADME, organism-based; design: dose 5 mg/kg, dosed compound name [14C]-apixaban, route oral; summary of the method: as §3
[8] = test system: Rattus norvegicus; experiment: Biodistribution in fetal kidney of pregnant Sprague-Dawley rat at 5 mg/kg, po administered as single dose measured after 8 hrs; format: ADME, organism-based; design: dose 5 mg/kg, dosed compound name [14C]-apixaban, route oral
Summary of the method: (§4)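 Fasted pregnant SD rats (n=6, 270-319 g) each received one oral gavage dose of [14C]apixaban, 5 mg/kg (100 μCi/kg), in 0.5% Tween 80/Labrafil. One rat was killed at each of 0.5, 1, 4, 8, 24 and 48 h. Carcasses were frozen in hexane/dry ice, cut into 40 µm sagittal sections, exposed to phosphor plates and quantified against [14C]glucose standards as µg eq/g. LLOQ was 0.037 µg eq/g.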

[9] = test system: Rattus norvegicus; experiment: Biodistribution in pregnant Sprague-Dawley rat kidney cortex at 5 mg/kg, po administered as single dose measured after 48 hrs; format: ADME, organism-based; design: dose 5 mg/kg, dosed compound name [14C]-apixaban, route oral; summary of the method: as §4
[10] = test system: Pancreas; experiment: Biodistribution in female Sprague-Dawley rat pancreas at 5 mg/kg, po administered as single dose measured after 1 hr; format: ADME, organism-based; design: dose 5 mg/kg, dosed compound name [14C]-apixaban, route oral; summary of the method: as §3
[11] = test system: Rattus norvegicus; experiment: Biodistribution in pregnant Sprague-Dawley rat placenta at 5 mg/kg, po administered as single dose measured after 1 hr; format: ADME, organism-based; design: dose 5 mg/kg, dosed compound name [14C]-apixaban, route oral
[12] = test system: Spleen; experiment: Biodistribution in female Sprague-Dawley rat spleen at 5 mg/kg, po administered as single dose measured after 4 hrs; format: ADME, organism-based; design: dose 5 mg/kg, dosed compound name [14C]-apixaban, route oral; summary of the method: as §3
[13] = test system: Thymus; experiment: Biodistribution in male Sprague-Dawley rat thymus at 5 mg/kg, po administered as single dose measured after 4 hrs; format: ADME, organism-based; design: dose 5 mg/kg, dosed compound name [14C]-apixaban, route oral
[14] = test system: Blood; experiment: Cmax in lactating Sprague-Dawley rat blood at 5 mg/kg, po administered as single dose; format: ADME, organism-based; design: dose 5 mg/kg, dosed compound name [14C]-apixaban, route oral
Summary of the method: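 Lactating SD rats received a single oral gavage of 5 mg/kg (108 μCi/kg) in 0.5% Tween 80/Labrafil. Three rats were sampled per time point at 0.5-24 h. Oxytocin was given sc 15 min before milking under anesthesia. Milk, blood and plasma were counted in duplicate by liquid scintillation for 10 min and expressed as apixaban equivalents.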

[15] = test system: Rattus norvegicus; experiment: Biodistribution in male Sprague-Dawley rat brown fat at 5 mg/kg, po administered as single dose measured after 72 hrs; format: ADME, organism-based, Brown adipose tissue; design: dose 5 mg/kg, dosed compound name [14C]-apixaban, route oral
Summary of the method: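 Fasted male SD rats (225-252 g) each received one oral gavage dose of [14C]apixaban, 5 mg/kg (100 μCi/kg), in 0.5% Tween 80/Labrafil vehicle. One rat was killed per time point, from 0.5 to 168 h. Frozen carcasses were cut into 40 µm sagittal whole-body sections and read by QWBA phosphor imaging against [14C]glucose calibrants. Results are in µg apixaban eq/g; BLQ <0.037 µg eq/g.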

[16] = test system: Harderian gland; experiment: Biodistribution in female Sprague-Dawley rat harderian gland at 5 mg/kg, po administered as single dose measured after 4 hrs; format: ADME, organism-based; design: dose 5 mg/kg, dosed compound name [14C]-apixaban, route oral; summary of the method: as §3
[17] = test system: Rattus norvegicus; experiment: Biodistribution in female Sprague-Dawley rat salivary gland at 5 mg/kg, po administered as single dose measured after 1 hr; format: ADME, organism-based; design: dose 5 mg/kg, dosed compound name [14C]-apixaban, route oral; summary of the method: as §1
[18] = test system: Rattus norvegicus; experiment: Biodistribution in male Sprague-Dawley rat brown fat at 5 mg/kg, po administered as single dose measured after 1 hr; format: ADME, organism-based, Brown adipose tissue; design: dose 5 mg/kg, dosed compound name [14C]-apixaban, route oral
Summary of the method: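 Fasted male rats, 225-252 g, received [14C]apixaban by single oral gavage at 100 μCi/kg in 0.5% Tween 80/Labrafil. One rat was killed per time point and the carcass frozen. Tissue radioactivity was quantified by QWBA (40 µm sagittal sections, phosphor plate, [14C]glucose calibration) as µg eq apixaban/g, with LLOQ 0.037 μg eq/g.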

[19] = test system: Rattus norvegicus; experiment: Biodistribution in pregnant Sprague-Dawley rat amnion at 5 mg/kg, po administered as single dose measured after 4 hrs; format: ADME, organism-based; design: dose 5 mg/kg, dosed compound name [14C]-apixaban, route oral
[20] = test system: Muscle tissue; experiment: Biodistribution in male Sprague-Dawley rat muscle at 5 mg/kg, po administered as single dose measured after 1 hr; format: ADME, organism-based; design: dose 5 mg/kg, dosed compound name [14C]-apixaban, route oral
Summary of the method: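 [14C]apixaban (1.0 mg/mL, 20 μCi/mL) in 0.5% Tween 80 in Labrafil, given by oral gavage at 100 μCi/kg to male rats (225-252 g) fasted overnight through 4 h post-dose. One rat per time point. Carcasses frozen in hexane/dry ice and cut into 40 µm sagittal sections. QWBA read on phosphor plates against [14C]glucose standards, reported as µg eq/g. LLOQ 0.037 µg eq/g.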

[21] = test system: Blood; experiment: Biodistribution in female Sprague-Dawley rat blood at 5 mg/kg, po administered as single dose measured after 8 hrs; format: ADME, organism-based; design: dose 5 mg/kg, dosed compound name [14C]-apixaban, route oral; summary of the method: as §3
[22] = Drug level in lactating Sprague-Dawley rat milk at 5 mg/kg, po administered as single dose after 1 hr; format: ADME, organism-based; design: dose 5 mg/kg, dosed compound name [14C]-apixaban, route oral
[23] = test system: Adrenal gland; experiment: Biodistribution in female Sprague-Dawley rat adrenal gland at 5 mg/kg, po administered as single dose measured after 24 hrs; format: ADME, organism-based; design: dose 5 mg/kg, dosed compound name [14C]-apixaban, route oral; summary of the method: as §2
[24] = Drug excretion in Sprague-Dawley rat urine at 30 mg/kg, po administered as single dose after 0 to 168 hrs
[25] = test system: Spleen; experiment: Biodistribution in pregnant Sprague-Dawley rat spleen at 5 mg/kg, po administered as single dose measured after 24 hrs; format: ADME, organism-based; design: dose 5 mg/kg, dosed compound name [14C]-apixaban, route oral

Radiolabel recovery [1]: 1.21 ugequiv/g | Radiolabel recovery [2]: Not detected assumed BLQ | Radiolabel recovery [3]: Not detected assumed BLQ | Radiolabel recovery [4]: 0.2 ugequiv/g | Radiolabel recovery [5]: Not detected assumed BLQ | Radiolabel recovery [6]: Not detected assumed BLQ | Radiolabel recovery [7]: 0.17 ugequiv/g | Radiolabel recovery [9]: Not detected assumed BLQ | Radiolabel recovery [10]: 0.62 ugequiv/g | Radiolabel recovery [11]: 0.74 ugequiv/g | Radiolabel recovery [12]: 0.45 ugequiv/g | Radiolabel recovery [13]: 0.23 ugequiv/g | Cmax [14]: 514 ngequiv/g | Radiolabel recovery [16]: 1.12 ugequiv/g | Radiolabel recovery [17]: 0.55 ugequiv/g | Radiolabel recovery [18]: 0.94 ugequiv/g | Radiolabel recovery [19]: 11.24 ugequiv/g | Radiolabel recovery [20]: 0.43 ugequiv/g | Radiolabel recovery [21]: 0.17 ugequiv/g | Radiolabel recovery [22]: 4.56 µg/mL | Radiolabel recovery [23]: Not detected assumed BLQ | Radiolabel recovery [24]: 14% | Radiolabel recovery [25]: < 0.037 ugequiv/g
Structure (SMILES): COc1ccc(-n2nc(C(N)=O)c3c2C(=O)N(c2ccc(N4CCCC[14C]4=O)cc2)CC3)cc1
Radiolabel recovery [8]: Not sampled as not visualised in autoradiograph | Radiolabel recovery [15]: Not sampled as not visualised in autoradiograph
